This is one part of a sample in which hits are shown more often than they occur.
HUVEC inhibit = human endothelial cell proliferation inhibition | HUVEC proliferation, CellTiter-Glo luminescence, 72 h; hits give low values | viability, % at 10 µM (by protocol) | 1.1% of 86,000 active | AID 648;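 active = viability at or below 30%; inactive = viability above 30%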
HCT116 bCat-KO = beta-catenin-lacking colon tumor cell growth suppression. viability, % at 10 µM. 1.5% of 140,000 active. HCT116 beta-catenin knockout viability, CellTiter-Glo, 60 h; hits give low values;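 active = viability at or under a set limit, the compound median less 4 SD, cut at about 6% in these data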
H69AR inhibit = growth inhibitors of human H69AR lung tumor cells; H69AR lung tumor viability, ATP luminescence, 72 h; hits give low values; viability, % at 10 µM; 6% of 85,000 active; AID 598;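 active = viability at or below 40%; inactive = viability above 40%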;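 note: multidrug resistant small cell line overexpressing MRP-1 efflux transporter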
Fibroblast inh = blocks proliferation of human lung fibroblasts | LL 47 human lung fibroblast viability, ATP luminescence; hits give low values | viability, % at 10 µM | 1.1% of 85,000 active;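 active = viability at or below 50% in the single dose screen; inactive = viability above 50%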;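 note: compound exposure lasted 72 h before the ATP readout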
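Signal: luminescent ATP detection, CellTiter-Glo; assay system: LL 47 human lung fibroblasts; input: 1,150 cells/well; incubation: overnight cell rest, 72 h compound treatment at 37 °C; measure: % viability versus median cells-only luminescence; medium: IMEM growth medium with 15% fetal bovine serum; dosing: compound addition at 0.1% DMSO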
HCT116 PTEN-null = suppresses growth of cells with PTEN deletion; viability, % at 10 µM; HCT116 PTEN-null viability, CellTiter-Glo, 60 h; hits give low values; 1.2% of 140,000 active;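 active = viability at or below a set limit, 4 SD under the median of all tested compounds, cut at about 3.7% in these data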;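 note: PTEN knockout HCT116 line with beta catenin targeted HCT116 as companion control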
PTK2B oligo ant = antagonists of human Pyk2 oligomerization; Q14289; Q293 cells, Pyk2 FERM NanoBiT luminescence; hits give low values; z-score (the deposit names both 25 µM and 10 µM); 0.83% of 99,000 active; AID 1347419;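 active = Z-score of -3 or lower, scaled per plate to the spread of control and sample wells; inactive = z-score above -3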;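 note: negative z-score means lost luminescence so less FERM oligomerization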
Numbers stand for hits; n = inactive; x = no result given.

SMILES	HUVEC inhibit	HCT116 bCat-KO	H69AR inhibit	Fibroblast inh	HCT116 PTEN-null	PTK2B oligo ant
COC(=O)c1cc(C(=O)NCCN2C(=O)S/C(=C\c3cccs3)C2=O)cc([N+](=O)[O-])c1	x	n	x	x	n	x
Cc1cc(NC(=O)CCCS(=O)(=O)c2nc(-c3cccs3)cc(C(F)(F)F)n2)no1	x	n	x	x	3.3	n
CCc1ccc(NC(=O)CSc2nc3n[nH]c(C)c3c(=N)n2-c2cccc(OC)c2)cc1	n	n	10	n	n	n
Oc1ccc(C=Nc2ccc3ncccc3c2)c(O)c1	n	1.9	n	n	1.7	x
Cc1ccc(CN=Cc2[nH]c3ccc(Br)c(Cl)c3c2O)cc1	n	n	33	n	n	n
Cc1cc(C)c2c(N)c3ccccc3nc2n1	x	2.9	x	x	3.2	n
O=c1c2[nH]c3ccc(F)cc3c2ncn1CCN1CCN(Cc2ccccc2)CC1	n	n	n	n	n	x
COc1ccccc1NC(=O)N(Cc1ccco1)Cc1cc2cc(C)cc(C)c2[nH]c1=O	n	n	19	n	n	n
COc1ccccc1-c1nnc2n1N=C(c1ccc(O)c(O)c1)CS2	n	n	21	38	n	n
Cc1ccc(CNC(=O)CSc2nc3[nH]ncc3c(=O)[nH]2)cc1	x	n	x	x	n	x
O=C(NC(=S)NC(c1ccccc1)c1ccncc1)c1ccccc1 (stereo not given)	x	n	x	x	n	x
COCCCN1C(=O)c2[nH]nc(-c3ccccc3O)c2C1c1ccc(Cl)cc1 (stereo not given)	n	n	x	n	n	n
CCC(C)NCCCOc1ccc(Cl)cc1C(C)(C)C (stereo not given)	x	n	x	x	n	x
CCc1nnc(NC(=O)CSc2nnc3c(C)cc4c(C)ccc(C)c4n23)s1	x	n	x	x	n	x

Bioassay records as filed in PubChem BioAssay.
